NLRP3 yeast inh: NALP3 inflammasome inhibitors in reconstituted yeast, primary screen, luminescence, uHTS; Yeast reconstituted NLRP3/ASC/caspase-1, beta-gal luminescence, 24 h; inhibition, % at 10 µM; 330,000 tested, 0.39% active;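 active = inhibition of 50% or more; inactive = inhibition below 50%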;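 note: plate controls were induced DMSO wells for no effect and uninduced yeast grown without galactose for full effect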
PolyA inhibitor: polyadenylation inhibitors in yeast reporter cells, primary screen, luminescence, S. cerevisiae; 300,000 tested, 0.02% active; activity score, % at 12 µM; S. cerevisiae SKY197-pL101 polyadenylation reporter, beta-gal luminescence; efflux-impaired pdr1/pdr3 knockout yeast; score 100 = 6 SD above DMSO; AID 1875, 2009;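 active = lowest replicate activity score at least 50, where 100 means six control SD above control mean; inconclusive = lowest score under 50 but half or more replicates reach 50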;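 note: yeast exposed to compound for 9 h at 30 °C; higher score means more reporter readthrough which indicates perturbed polyadenylation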
DSG3 Ab inh: inhibitors of pemphigus antibody binding to DSG3, primary screen, biochemical, bead-based, flow cytometry, scFv-GFP; DSG3-coupled beads, scFv-anti-DSG3-GFP binding; stronger effect = lower value; 310,000 tested, 0.48% active; Desmoglein-3 (Homo sapiens), P32926; AID 588358, 2011; binding (percent of control), % at 10 µM;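 active = binding more than 3 SD below its plate's average and above zero; inconclusive = below that plate limit but binding exactly zero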;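 note: hits lower antibody fragment binding to DSG3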
Target sequence (P32926 whole entry, looked up, the tested form may be a part): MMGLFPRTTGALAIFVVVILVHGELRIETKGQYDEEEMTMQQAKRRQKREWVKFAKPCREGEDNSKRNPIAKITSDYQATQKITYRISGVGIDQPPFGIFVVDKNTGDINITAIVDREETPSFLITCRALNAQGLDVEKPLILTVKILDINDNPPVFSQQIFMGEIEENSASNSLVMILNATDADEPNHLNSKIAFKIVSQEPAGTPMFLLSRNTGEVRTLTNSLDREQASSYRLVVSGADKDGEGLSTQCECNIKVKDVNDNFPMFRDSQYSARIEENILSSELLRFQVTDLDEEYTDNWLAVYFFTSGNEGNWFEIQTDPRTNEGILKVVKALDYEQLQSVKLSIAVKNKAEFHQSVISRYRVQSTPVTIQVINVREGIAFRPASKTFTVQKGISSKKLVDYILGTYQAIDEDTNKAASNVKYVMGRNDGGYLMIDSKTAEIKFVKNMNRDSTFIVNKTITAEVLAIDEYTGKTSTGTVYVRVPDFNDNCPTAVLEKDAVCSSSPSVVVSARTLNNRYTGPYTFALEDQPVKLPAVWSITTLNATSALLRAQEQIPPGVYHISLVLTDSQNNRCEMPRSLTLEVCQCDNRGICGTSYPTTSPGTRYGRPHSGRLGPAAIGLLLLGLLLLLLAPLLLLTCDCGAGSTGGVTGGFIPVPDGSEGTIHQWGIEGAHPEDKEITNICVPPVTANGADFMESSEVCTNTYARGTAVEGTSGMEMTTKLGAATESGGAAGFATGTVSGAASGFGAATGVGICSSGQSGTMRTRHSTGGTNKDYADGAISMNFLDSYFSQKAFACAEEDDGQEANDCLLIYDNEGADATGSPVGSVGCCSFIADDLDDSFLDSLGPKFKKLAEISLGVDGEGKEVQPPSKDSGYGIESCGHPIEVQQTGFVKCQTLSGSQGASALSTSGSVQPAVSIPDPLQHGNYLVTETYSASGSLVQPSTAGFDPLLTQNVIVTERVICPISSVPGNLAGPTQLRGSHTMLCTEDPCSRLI
ALR inh: inhibitors of human ALR sulfhydryl oxidase, primary screen, biochemical, H2O2 detection, HRP-luminol luminescence, single point; FAD-linked sulfhydryl oxidase ALR (Homo sapiens), P55789; purified ALR, DTT oxidation; inhibition, % (concentration not given with the values); 290,000 tested, 3.8% active; AID 485317, 2010;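 active = mean replicate inhibition above about 79%, with every replicate also reaching it, limit read from the data; inconclusive = only one of the two criteria met; inactive = mean below limit and not every replicate reaching it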
NALP1 inh: NALP1 inflammasome inhibitors in reconstituted yeast, colorimetric, S. cerevisiae, triplicate retest; S. cerevisiae NALP1/ASC/caspase-1 growth, X-gal OD620, 72 h; inhibition, % at 10 µM; 280,000 tested, 0.61% active; AID 2071, 2009; in the data active = inhibition mostly above about 24%, no sharp cut-off; inactive = mostly below about 32%
Arr AP2 block: inhibitors of beta-arrestin/AP2 binding, primary screen, biochemical, GPCR trafficking, flow cytometry; beta-arrestin 1 C-terminal peptide binding to AP2 beta2-adaptin appendage (human); FITC-arrestin peptide / GST-AP2 beads; AP2 beta2 appendage carries R879A mutation; 340,000 tested, 0.31% active; inhibition, % at 10 µM;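 active = inhibition above a set limit, near 3 SD of compounds lacking own fluorescence, cut at about 54% in these data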;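 note: plate controls were DMSO wells for no effect and 5 µM unlabelled arrestin peptide for full effect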
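Measured by: flow cytometry, FL1 (488/535 nm); Material: AP2 appendage R879A on GSH beads; Evaluation: percent response; Timing: pre-incubation 12 min, peptide binding 1 h, room temperature; Also added: 50 nM FITC-arrestin peptide; Medium: PBS with 0.05% Tween 20 and 0.1% BSA.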
* hit, by the source's call; u = inconclusive; x = no result given; ! = not active in a repeat. A selection: hits, their analogues and other compounds. The true share with any hit is near 4.6%.

SMILES | NLRP3 yeast inh | PolyA inhibitor | DSG3 Ab inh | ALR inh | NALP1 inh | Arr AP2 block
O=C(/C=C\c1ccccc1OC(=O)c1ccccc1F)c1cc2ccccc2o1 | 21 | -25 | 89 | 5 | 28 | 3
COc1ccc(CNC(=O)O[C@H]2C[C@@H]3C(=O)N(c4ccccc4)C(=O)[C@@H]3[C@@H]3CN(S(=O)(=O)c4ccc(C)cc4)C[C@]23O)cc1OC | x | x | 104 | x | x | x
CCN(CC(=O)NCc1cccs1)c1ccc(S(=O)(=O)N2CCN(C)CC2)cn1 | 17 | 5 | 104 | -5 | 39* | -26
OC1COCOC1C(O)C1OCOCC1O (stereo not given) | x | x | 115 | x | x | 8
CC(=O)c1c(C)cc(C)c(CSc2nnc(-c3ccco3)o2)c1C | 43 | 20 | 100 | 90* | 9 | -2
Nc1ccc(CCc2ccc(N)cc2)cc1 | 15 | 18 | 102 | 85* | x | -10
Cc1cc(C)c2nc(-c3ccccn3)cc(C(=O)NCc3ccco3)c2c1 | 17 | -7 | 93 | 89* | 9 | 26
Cc1cc(=O)[nH]c(SCC(=O)Nc2ccc(N3CCCCC3)cc2)n1 | 24 | x | 98 | 92* | x | -12
C/C(=N\NC(=O)c1csc2ccccc12)c1ccc(O)cc1 | 7 | -14 | 108 | 100* | -2 | 15
CCN(c1ccc(C)c(C)c1)S(=O)(=O)c1ccc2c(c1)CCN2C(=O)CCC(=O)O | 15 | 9 | 273 | 99* | -4 | -5
O=C(c1cc2cc(Br)ccc2o1)N1CCCCC1 | 34 | -9 | 88 | x | -1 | -3
c1ccc(CN2CCN(c3ncnc4c3[nH]c3ccccc34)CC2)cc1 | 17 | -3 | 102 | 95* | 6 | -4
CCc1cc(-c2n[nH]c(=S)n2-c2cccc(C)c2)cs1 | 14 | -19 | x | 85* | -12 | -5
Cc1ccc(C)c(S(=O)(=O)Nc2ccc(O)c(C(=O)O)c2)c1 | 17 | 27 | 77 | 43 | 3 | 30
CCOC(=O)C1=C(COC(=O)CNC(=O)c2cccc(C)c2)NC(=O)NC1C (stereo not given) | 12 | 7 | 98 | 1 | x | 2
CCOC(=O)c1ccccc1NC(=O)COC(=O)c1cc([N+](=O)[O-])ccc1N1CCOCC1 | 17 | -2 | 101 | 5 | x | 16
CCN(CC)CCN1C(=O)C2C(C(=O)Nc3cc(C)cc(C)c3)C3C=CC2(O3)C1C(=O)NC1CCCCC1 (stereo not given) | -4 | -5 | 113 | 4 | 19 | 24
Cc1ccc(-c2csc(NC(=O)CSC3=NCCS3)n2)cc1 | 19 | -21 | 100 | 100* | -86 | -6
O=C(OC1C2C=CC1C1C(=O)NC21)c1ccccc1 (stereo not given) | x | x | 106 | x | x | x
O=C(NCCN1CCCC(O)C1)c1cc(COc2cccc(C(F)(F)F)c2)on1 (stereo not given) | x | x | 100 | x | x | x
CNC(=S)N/N=C/c1ccc(N(C)C)cc1 | 20 | -22 | 114 | 99* | 17 | -8
C=CCn1c(-c2cc(-c3ccc(C)cc3)nc3ccccc23)n[nH]c1=S | 19 | -11 | 103 | 94* | -3 | -27
CC1Cc2ccccc2N1CC(=O)Nc1ccc2c(c1)OCO2 (stereo not given) | 35 | -6 | 98 | -7 | -1 | 1
C=CCn1c(SCC(=O)Nc2nc3ccccc3s2)nc(O)c(CC)c1=O | 15 | 7 | 113 | 99* | x | -4
COc1ccc(N=Nc2c(C)n[nH]c2C)cc1 | 31 | -8 | 90 | -2 | 4 | 9
SMILES | NLRP3 yeast inh | PolyA inhibitor | DSG3 Ab inh | ALR inh | NALP1 inh | Arr AP2 block
CC/C(=N/OC(=O)c1cccc(C)c1)C(=O)c1cccs1 | 16 | -11 | 103 | 91* | 11 | 4
COc1ccc(COC(=O)c2ccc(Br)c(S(=O)(=O)N3CCOCC3)c2)cc1F | 7 | 5 | 101 | 0 | x | -2
COc1cc(NC(=O)COc2ccccc2Cl)ccc1NC(=O)c1cccs1 | 16 | -14 | 6.8* | 0 | 5 | 9
CC(=O)N1CCN(c2ccc(NCc3cccs3)cc2)CC1 | -2 | x | 99 | 99* | 6 | 15
CC(=O)Nc1ccccc1C(=O)C(=O)Nc1ccc(C)c(C)c1 | 6 | -4 | 96 | -2 | 26 | 0
CC1CC(C)CN(C(=O)c2nn(C)c3c2CS(=O)(=O)c2ccccc2-3)C1 (stereo not given) | 1 | -5 | 107 | 38 | 21 | 8
Cc1nc2sccn2c(=O)c1S(=O)(=O)Nc1ccc(N2CCN(C)CC2)cc1 | 1 | -13 | 99 | 97* | 11 | -3
O=C1NC(=O)C2C1C(c1cccs1)NN2Cc1ccccc1 (stereo not given) | 5 | -8 | 110 | 98* | 20 | -23
COc1ccc(N2CCN(S(=O)(=O)c3ccc(C(=O)NC4CCCC4)cc3)CC2)cc1 | 0 | 14 | 75* | x | 2 | 4
O=C(Oc1ccc(/C=N/NC(=O)c2ccccc2O)cc1)c1ccccc1 | 5 | -10 | 101 | -17 | 48 | 8
COc1ccc(OC)c(NC(=O)CSc2nn3c(=O)c(C)nnc3s2)c1 | 5 | 18 | 96 | 86* | 2 | 2
COc1cccc(CNC(=O)c2ccc(C(=O)NCc3cccc(OC)c3)cc2)c1 | 11 | 3 | 105 | -4 | 5 | -2
COc1ccc(CN2CCCC(C(=O)Nc3cccc(-n4cnnn4)c3)C2)c(C)c1C (stereo not given) | 7 | -11 | 104 | -1 | 8 | 3
Cc1nc2c3ccccc3nc(NNC(=O)CCC(=O)N3CCN(c4ccc(F)cc4)CC3)n2n1 | -5 | 5 | 109 | 90* | -2 | -11
O=c1c(C(c2ccc(Br)cc2)c2c(O)nc3n(c2=O)CCS3)c(O)nc2n1CCS2 | 9 | 12 | 114 | 52 | x | -7
Cc1cc(-c2ccc(Cl)cc2Cl)c(C#N)c(=O)[nH]1 | -14 | -8 | 106 | -1 | x | 4
CCC1C(=O)N=C(SCC(=O)Nc2ccc(S(N)(=O)=O)cc2)NC1=O (stereo not given) | 2 | 4 | 89 | 100* | 22 | 3
COc1cc(/C=C2/SC(=S)N(c3c(C)n(C)n(-c4ccccc4)c3=O)C2=O)ccc1O | 9 | 7 | 94 | 90* | -4 | 4
COc1ccc(N2CCN(CC(O)COc3ccc(C)c(C)c3)CC2)cc1 (stereo not given) | 27 | -19 | 100 | 97* | 29 | -1
